Measurements from ChEMBL document CHEMBL4007436, “Synthesis of Novel Synthetic Vitamin K Analogues Prepared by Introduction of a Heteroatom and a Phenyl Group That Induce Highly Selective Neuronal Differentiation of Neuronal Progenitor Cells” (2017).
Calls of active or inactive are those of the source. The calls are words filed in the database; no cut-off is given here.

Legend:
[1] = system: Neuronal progenitor cell; assay: Induction of neuronal differentiation in C57BL/6J mouse neuronal progenitor cells assessed as expression of Map2 at 1 uM treated for every second day for 4 days measured after 48 hrs by DAPI-staining based immunofluorescence method; assay type: functional
Outline: (§1)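 Neural stem cells taken from embryonic day 14 cerebrum of C57BL/6J mice, dispersed with trypsin/DNase I at 37 °C, seeded and grown 1 day at 37 °C, 5% CO2. Medium replaced with 10% FCS DMEM (low glucose) containing 1 µM analogue; ethanol at 0.1% as control. After 48 h, cells permeabilized with 0.2% Triton X-100. Staining used anti-Map2 (CF594, red) and anti-Gfap (CF488A, green), each overnight at 4 °C, with DAPI nuclei, then fluorescence microscopy.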

[2] = system: Neuronal progenitor cell; assay: Induction of neuronal differentiation in C57BL/6J mouse neuronal progenitor cells assessed as expression of Gfap at 1 uM treated for every second day for 4 days measured after 48 hrs by DAPI-staining based immunofluorescence method; assay type: functional; outline: as §1
[3] = Induction of neuronal differentiation in C57BL/6J mouse neuronal progenitor cells assessed as fold increase in Map2/beta-actin mRNA level at 1 uM treated for every second day for 4 days by RT-PCR analysis relative to control; assay type: functional, Neuronal progenitor cell
Outline: (§2)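 C57BL/6J E14 mouse cerebral neural stem cells were cultured 24 h after seeding. They were then treated with 1 µM analogue or ethanol control for 4 days, dosed every second day. mRNA was extracted, and Map2, Gfap and β-actin were quantified by real-time PCR. Map2/β-actin or Gfap/β-actin ratios were normalized to the EtOH control (set at 1.0). Values are means of three independent experiments; significance by Dunnett's t-test.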

[4] = system: Neuronal progenitor cell; assay: Induction of neuronal differentiation in C57BL/6J mouse neuronal progenitor cells assessed as increase in relative ratio of Map2/Gfap mRNA level at 1 uM treated for every second day for 4 days by RT-PCR analysis relative to control; assay type: functional, cell-based
Outline: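 E14 C57BL/6J mouse cerebral neural progenitor cells were treated with 1 µM analogue or ethanol every second day for 4 days. Map2 and Gfap mRNA (each relative to β-actin) were measured by real-time PCR. The Map2/Gfap ratio was calculated and normalized to the EtOH control (set at 1.0).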

[5] = system: Neuronal progenitor cell; assay: Induction of neuronal differentiation in C57BL/6J mouse neuronal progenitor cells assessed as increase in Gfap/beta-actin mRNA level at 1 uM treated for every second day for 4 days by RT-PCR analysis relative to control; assay type: functional, cell-based; outline: as §2
[6] = system: Neuronal progenitor cell; assay: Induction of neuronal differentiation in C57BL/6J mouse neuronal progenitor cells assessed as increase in Map2/beta actin mRNA level at 1 uM treated for every second day for 4 days by RT-PCR analysis relative to control; assay type: functional, cell-based; outline: as §2

Row | SMILES | Activity [1] | Activity [2] | fold change (FC) [3] | Activity [4] | Activity [5] | Activity [6]
1 | CC1=C(C/C=C(\C)CC/C=C(\C)CNc2ccc(F)cc2)C(=O)c2ccccc2C1=O | Active | inactive | > 2 | Active |  | 
2 | CC(C)=CCC/C(C)=C/CC/C(C)=C/CC/C(C)=C/CC1=C(C)C(=O)c2ccccc2C1=O [MENATETRENONE] | Active | Active | >2 |  | Active | 
3 | CC1=C(C/C=C(\C)CC/C=C(\C)CC/C=C(\C)COc2cccc(C)c2)C(=O)c2ccccc2C1=O | Active | inactive |  | Active |  | Active
4 | CC1=C(C/C=C(\C)CC/C=C(\C)CC/C=C(\C)COc2ccccc2)C(=O)c2ccccc2C1=O |  |  |  |  |  | Active
5 | CC1=C(C/C=C(\C)CC/C=C(\C)CNc2ccccc2)C(=O)c2ccccc2C1=O |  |  |  |  |  | Active
